Results from ChEMBL document CHEMBL4359835, “Design, Synthesis, and Anti-RNA Virus Activity of 6'-Fluorinated-Aristeromycin Analogues” (J Med Chem, 2019).

What was measured:
[1] = […] CHIKV LS3 infected in African green monkey Vero E6 cells assessed as reduction in virus-induced cytopathic effect measured after 96 hrs post-infection by MTS assay; conditions: Chikungunya virus, LS3, Vero C1008, 96 h
[2] = […]; assay type: cell-based; conditions: Middle East respiratory syndrome-related coronavirus, EMC/2012, Vero, 72 h
Vero [3] = test: Cytotoxicity against African green monkey Vero cells assessed as reduction in cell viability measured after 72 hrs by MTS assay; assay type: cell-based; conditions: chlorocebus sabaeus
Procedure, shortened: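 Uninfected Vero cells (20 000/well) were incubated with compound for 72 h, alongside MERS-CoV assays. Viability by MTS for 2–2.5 h, formaldehyde fixation, then A495 relative to untreated controls. Eight concentrations, quadruplicate; CC50 from nonlinear regression.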

[4] = (§1) Cytotoxicity against African green monkey Vero E6 cells assessed as reduction in cell viability measured after 72 hrs by MTS assay; assay type: cell-based, Vero C1008; conditions: chlorocebus sabaeus, Vero E6 cells (Vero C1008)
Procedure, shortened: (§2)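 Uninfected Vero E6 cells (10 000/well) were exposed to compound for 72 h, in parallel with SARS-CoV CPE assays. Eight concentrations in quadruplicate; CC50 by nonlinear regression.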

Adenosylhomocysteinase = Adenosylhomocysteinase (Homo sapiens, UniProt P23526); test: Inhibition of human placental SAH hydrolase expressed in Escherichia coli JM109 using SAH as substrate preincubated for 10 mins followed by SAH addition and measured after 20 mins by […] reagent-based spectrophotometric method
Chain of Adenosylhomocysteinase (P23526 whole entry): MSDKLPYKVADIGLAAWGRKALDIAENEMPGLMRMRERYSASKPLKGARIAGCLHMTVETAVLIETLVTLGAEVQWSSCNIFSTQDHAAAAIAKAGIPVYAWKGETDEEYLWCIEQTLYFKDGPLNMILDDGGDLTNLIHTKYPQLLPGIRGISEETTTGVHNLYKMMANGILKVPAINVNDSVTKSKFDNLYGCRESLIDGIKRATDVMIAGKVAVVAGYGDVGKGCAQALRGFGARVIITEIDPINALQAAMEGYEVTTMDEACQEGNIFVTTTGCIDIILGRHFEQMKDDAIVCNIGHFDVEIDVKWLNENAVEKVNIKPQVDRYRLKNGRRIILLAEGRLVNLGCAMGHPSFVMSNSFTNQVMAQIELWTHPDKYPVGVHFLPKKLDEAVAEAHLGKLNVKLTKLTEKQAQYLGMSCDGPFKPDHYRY

[5] = […]; parameters: species or system SARS coronavirus Frankfurt 1; conditions: Severe acute respiratory syndrome-related coronavirus, Vero C1008, 72 h
Vero C1008 = test: as §1; assay type: cell-based; conditions: chlorocebus sabaeus, vero c1008, 72 h; procedure, shortened: as §2
Vero [6] = test: Cytotoxicity against African green monkey Vero cells assessed as reduction in cell viability measured after 96 hrs by MTS assay; assay type: cell-based; conditions: chlorocebus sabaeus
Procedure, shortened: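 Uninfected Vero CCL81 cells (5000/well) were treated for 96 h in parallel with ZIKV CPE assays. Eight concentrations, quadruplicate; CC50 by nonlinear regression.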

[7] = Selectivity index, ratio of CC50 for African green monkey Vero E6 cells to EC50 for inhibition of RNA-dependent RNA polymerase in SARS-CoV Frankfurt1 infected in African green monkey Vero E6 cells assessed as reduction in virus-induced cytopathic effect; assay type: toxicity, Vero C1008; conditions: read-out: Ratio CC50/EC50
[8] = Selectivity index, ratio of CC50 for African green monkey Vero cells to EC50 for inhibition of RNA-dependent RNA polymerase in ZIKV SL0612 infected in African green monkey Vero cells assessed as reduction in virus-induced cytopathic effect; assay type: toxicity; conditions: read-out: Ratio CC50/EC50
Procedure, shortened: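 Vero CCL81 cells (5000/well) received ZIKV at MOI 0.05 in compound-containing infection medium. MTS was read at 96 hpi (A495, relative to uninfected), with uninfected cells run in parallel for CC50. Eight concentrations, quadruplicate; nonlinear regression; SI = CC50/EC50.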

[9] = Selectivity index, ratio of CC50 for African green monkey Vero E6 cells to EC50 for inhibition of RNA-dependent RNA polymerase in CHIKV LS3 infected in African green monkey Vero E6 cells assessed as reduction in virus-induced cytopathic effect; assay type: toxicity, Vero C1008; conditions: read-out: Ratio CC50/EC50
Procedure, shortened: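 Vero E6 cells (5000/well) were infected with CHIKV at MOI 0.005 in EMEM/25 mM HEPES/2% FCS containing compound. CPE was read by MTS at 96 hpi (A495, relative to uninfected). Uninfected cells were tested in parallel for CC50. Eight concentrations, quadruplicate; EC50 and CC50 by nonlinear regression; SI = CC50/EC50.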

[10] = Selectivity index, ratio of CC50 for African green monkey Vero cells to EC50 for inhibition of RNA-dependent RNA polymerase in MERS-CoV EMC/2012 infected in African green monkey Vero cells assessed as reduction in virus-induced cytopathic effect; assay type: toxicity; conditions: read-out: Ratio CC50/EC50
Chikungunya virus = test: Antiviral activity against CHIKV LS3 infected in African green monkey Vero E6 cells assessed as log reduction in viral titer measured after 30 hrs post infection by plaque assay; assay type: functional, Vero C1008
[11] = system: Middle East respiratory syndrome-related coronavirus; test: Antiviral activity against MERS-CoV EMC/2012 infected in African green monkey Vero cells assessed as log reduction in virus titre at >0.3 uM measured after 48 hrs viral infection by plaque assay; assay type: functional
Zika virus = test: Antiviral activity against ZIKV SL0612 infected in African green monkey Vero cells assessed as log reduction in viral titre up to 1.5 uM measured at 48 hrs post infection by plaque assay; assay type: functional
Procedure, shortened: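 Vero E6 cells (7.5 × 10^4/well) adhered overnight in DMEM/8% FCS. ZIKV infection was at MOI 1 for 2 h at 37 °C in EMEM/2% FCS with compound (0–1.5 μM), followed by washing and 48 h in compound-containing medium. Supernatant titre was read by plaque assay on Vero CCL81. Duplicates in two independent experiments (n = 4).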

SARS-CoV = test: Antiviral activity against SARS-CoV Frankfurt1 infected in African green monkey Vero E6 cells assessed as log reduction in viral titre at >0.3 uM measured at 48 hrs post infection by plaque assay; assay type: functional, Severe acute respiratory syndrome-related coronavirus, Frankfurt 1, Vero C1008
[12] = Partition coefficient, log P of the compound in liquid/aqueous phase by pH-metric method; assay type: physicochemical; conditions: octanol/water

Compound	EC50 [1] [µM]	EC50 [2] [µM]	CC50 (Vero [3]) [µM]	CC50 at 72 h [4] [µM]	IC50 (Adenosylhomocysteinase) [µM]	EC50 [5] [µM]	CC50 (Vero C1008) [µM]	CC50 (Vero [6]) [µM]	selectivity ratio [7]	selectivity ratio [8]	selectivity ratio [9]	selectivity ratio [10]	FC (Chikungunya virus)	FC [11]	FC (Zika virus)	FC (SARS-CoV)	logP [12]
Nc1ncnc2c1ncn2[C@H]1[C@H](O)[C@H](O)[C@@H](CO)[C@@H]1F	0.53																
Nc1ncnc2c1ncn2[C@H]1[C@H](O)[C@H](O)[C@@H](CO)[C@H]1F	> 100	0.2	0.6	> 100													
O=c1ccn([C@H]2[C@H](O)[C@H](O)[C@@H](CO)[C@H]2F)c(=O)[nH]1	> 100	> 100			> 100	> 100	> 100										
Nc1ccn([C@H]2[C@H](O)[C@H](O)[C@@H](CO)C2(F)F)c(=O)n1	> 100	> 50	> 50		> 100	> 100	> 100	> 100									
CNc1ncnc2c1ncn2[C@H]1[C@H](O)[C@H](O)[C@@H](CO)[C@H]1F	> 100	> 50	> 50		4.39	> 100	> 100	> 100									
CC(C)OC(=O)[C@H](C)N[P@](=O)(OC[C@@H]1[C@@H](O)[C@@H](O)[C@H](n2ccc(=O)[nH]c2=O)[C@@H]1F)Oc1ccccc1	> 100	> 50	> 50		> 100	> 100	> 100	> 100									
CC(C)OC(=O)[C@H](C)N[P@](=O)(OC[C@@H]1[C@@H](O)[C@@H](O)[C@H](n2ccc(=O)[nH]c2=O)C1(F)F)Oc1ccccc1	> 100	> 50	> 50		> 100	> 100	> 100	> 100									
CC(C)OC(=O)[C@H](C)N[P@](=O)(OC[C@@H]1[C@@H](O)[C@@H](O)[C@H](n2cnc3c(N)ncnc32)C1(F)F)Oc1ccccc1	1.95	9.3	> 50	12.5 to 25	> 100	6.8		> 25	> 3.7	> 14.3	> 6.4						
CNc1ncnc2c1ncn2[C@H]1[C@H](O)[C@H](O)[C@@H](CO)C1(F)F	> 100	> 50	12.5		0.76	> 100	> 100	> 100									
O=c1ccn([C@H]2[C@H](O)[C@H](O)[C@@H](CO)[C@@H]2F)c(=O)[nH]1	> 100	> 100	> 100		> 100	> 100		> 100									
Nc1ncnc2c1ncn2[C@H]1[C@H](O)[C@H](O)[C@@H](CO)C1(F)F	0.13	0.2	3.2	1.25 to 5.9	1.06	0.5		> 2.5	11.8	> 9.6	> 9.6	16	>2	2.5	1	1.5	0.02
O=c1ccn([C@H]2[C@H](O)[C@H](O)[C@@H](CO)C2(F)F)c(=O)[nH]1	> 100	> 50	> 50		> 100	> 100	> 100	> 100									
Nc1ccn([C@H]2[C@H](O)[C@H](O)[C@@H](CO)[C@H]2F)c(=O)n1	> 100	> 100	> 100		> 100	> 100	> 100	> 100									
Nc1ncnc2c1ncn2[C@@H]1C[C@H](CO)[C@@H](O)[C@H]1O [ARISTEROMYCIN]	0.8	> 50	2	2.4 to 6.3		> 50		2.4									
